Converted amounts (≈) assume the structure as drawn.
What was measured:
[1] = system: Staphylococcus aureus; experiment: Antibacterial activity against Staphylococcus aureus; type: functional
[2] = system: Staphylococcus aureus; experiment: Antibacterial activity against methicillin-resistant Staphylococcus aureus SAU1009; type: functional
In short: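 MIC against MRSA strain SAU1009.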

[3] = biological target: T1, Amine oxidase [flavin-containing] A (Homo sapiens, UniProt P21397); experiment: Inhibition of human recombinant MAO-A expressed in yeast after 1 hr by luciferin-based luminescence assay
T1 sequence (P21397 whole entry): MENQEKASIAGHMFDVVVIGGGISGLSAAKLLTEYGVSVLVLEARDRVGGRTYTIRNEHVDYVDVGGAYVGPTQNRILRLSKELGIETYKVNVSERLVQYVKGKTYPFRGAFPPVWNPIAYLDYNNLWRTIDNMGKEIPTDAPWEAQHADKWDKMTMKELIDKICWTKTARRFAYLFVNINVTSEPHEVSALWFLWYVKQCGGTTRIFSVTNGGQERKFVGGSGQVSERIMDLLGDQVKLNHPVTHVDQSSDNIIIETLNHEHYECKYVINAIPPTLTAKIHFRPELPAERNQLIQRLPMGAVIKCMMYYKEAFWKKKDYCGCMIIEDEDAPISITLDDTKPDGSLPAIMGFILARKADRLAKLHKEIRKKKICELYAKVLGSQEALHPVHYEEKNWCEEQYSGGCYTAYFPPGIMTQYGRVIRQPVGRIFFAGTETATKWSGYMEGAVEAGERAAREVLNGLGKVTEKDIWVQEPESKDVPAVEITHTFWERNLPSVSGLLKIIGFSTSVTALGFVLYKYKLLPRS

[4] = system: Staphylococcus aureus; experiment: Antibacterial activity against Staphylococcus aureus in po dosed mouse septicemia model; type: functional
[5] = system: Staphylococcus aureus; experiment: Antibacterial activity against Staphylococcus aureus UC9213; type: functional

| SMILES | MIC [2] [µg/mL] | ED50 [4] [mg/kg] | further results |
| --- | --- | --- | --- |
| CC(=O)NC[C@H]1CN(c2ccc(C(C)=O)cc2F)C(=O)O1 |  |  | MIC [1]: 32 µg/mL (≈ 109 µM) |
| O=C1O[C@@H](CO)CN1c1ccc(-c2ccc(N3CCOC3=O)nc2)c(F)c1 | 0.125 (≈ 0.335 µM) |  |  |
| CC(=O)NC[C@H]1CN(c2ccc(N3C=CC(=O)CC3)c(F)c2)C(=O)O1 |  | 10 | IC50 [3]: 10.9 µM; MIC [5]: 0.5 µg/mL (≈ 1.44 µM) |
| N#Cc1ccc(-c2ccc(N3C[C@H](CO)OC3=O)cc2F)cn1 | 0.25 (≈ 0.798 µM) |  |  |
| N#Cc1ccc(-c2ccc(N3C[C@H](CO)OC3=O)c(F)c2F)cn1 | 1 (≈ 3.02 µM) |  |  |
| O=C1OCCN1c1ccc(-c2ccc(N3C[C@H](CO)OC3=O)c(F)c2F)cn1 | 0.5 (≈ 1.28 µM) |  |  |
| Cn1nnc(-c2ccc(-c3ccc(N4C[C@H](CO)OC4=O)c(F)c3F)cn2)n1 | 1 (≈ 2.58 µM) |  |  |
| CC(=O)NC[C@H]1CN(c2ccc(N3C=CC(=O)CC3)c(F)c2F)C(=O)O1 | 1 (≈ 2.74 µM) | 15.9 | IC50 [3]: > 274 µM |
| CC(=O)NC[C@H]1CN(c2cc(F)c(N3C=CC(=O)CC3)c(F)c2F)C(=O)O1 | 2 (≈ 5.22 µM) | > 20 |  |
